OX1R antag-1 – blocks the human orexin 1 receptor; AID 434989; O43613; CHO/OX1R cells, Fluo-8 calcium fluorescence, orexin A; 0.43% of 330,000 active; inhibition, % at 5 µM;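 active = inhibition above its plate's threshold, mean inhibition of all tested compounds on the plate plus 3 SD, cut at about 37% in these data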;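 also: 0% = orexin A challenge wells and 100% = SB-334867-A antagonist wells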
Target sequence (O43613 whole entry, looked up): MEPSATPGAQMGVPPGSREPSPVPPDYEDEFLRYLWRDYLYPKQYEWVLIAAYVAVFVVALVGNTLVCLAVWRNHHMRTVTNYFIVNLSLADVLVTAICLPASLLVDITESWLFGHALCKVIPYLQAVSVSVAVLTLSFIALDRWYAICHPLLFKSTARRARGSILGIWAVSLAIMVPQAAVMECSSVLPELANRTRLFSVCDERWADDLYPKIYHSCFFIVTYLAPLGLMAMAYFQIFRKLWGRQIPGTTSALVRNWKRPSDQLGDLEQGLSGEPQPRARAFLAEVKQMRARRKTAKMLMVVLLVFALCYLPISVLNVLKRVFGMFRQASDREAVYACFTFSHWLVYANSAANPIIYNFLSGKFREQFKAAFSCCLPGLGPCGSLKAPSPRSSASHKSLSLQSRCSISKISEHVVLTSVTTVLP
CHO parental Ca – counter-screen: ATP calcium response change in parental CHO cells | parental CHO-K1, ATP-induced calcium, Fluo-8 fluorescence | inhibition, % at 5.6 µM | 0.63% of 330,000 active | AID 463079;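 active = inhibition above that plate's mean sample inhibition plus 3 SD, cut at about 26% in these data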;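 also: 0% = ATP-challenged DMSO wells and 100% = DMSO wells without ATP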
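Material: parental CHO cells / Compound: single nominal dose of 5.6 µM per compound / Signal: Fluo-8 fluorescence / Replicates: singlicate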
OX1R antag-2 – antagonists of human orexin 1 receptor (OX1R). O43613. OX1R-expressing cells, FRET antagonist read-out. inhibition, % at 6.6 µM. 1.8% of 330,000 active. AID 485270; in the data active = inhibition mostly above about 38%, no sharp cut-off; inactive = mostly below about 40%;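 also: 0% = agonist challenge alone and 100% = reference antagonist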
OXTR potentiate – potentiates the human oxytocin receptor response; P30559; CHO-OTR cells, Fluo-8 calcium fluorescence, potentiator mode; 0% = oxytocin EC15, 100% = EC100; activation, % at 3 µM; 0.061% of 320,000 active; AID 2445;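 active = activation above that plate's cutoff, the mean activation of tested compounds plus 3 SD, cut at about 6.6% in these data, passing the limit was not always enough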;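 also: 100% uses oxytocin at 75 nM as the full agonist control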
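Material: CHO-OTR cells, human receptor; compound dosing: single dose, 3.0 µM nominal final compound concentration; schedule: 6 min compound pre-incubation at room temperature, 100 s kinetic read; measured by: kinetic Fluo-8 calcium fluorescence; read-out basis: % activation vs EC15 and EC100 oxytocin; controls: EC15 oxytocin alone as 0%, 75 nM oxytocin as 100%; replicates: singlicate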
V1R ag counter – counter-screen for oxytocin receptor agonists: human V1a receptor agonists; activation, % at 3 µM; CHO-V1R cells, Fluo-8 calcium fluorescence, agonist mode; 0% DMSO, 100% 3 nM vasopressin; 0.25% of 320,000 active;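 active = activation above the mean activation of all tested compounds plus 3 SD, per screening run, cut at about 20% in these data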;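 also: signal is peak over basal fluorescence ratio across a 100 second FLIPR read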
OXTR ag – activates the human oxytocin receptor | CHO-OTR cells, Fluo-8 calcium fluorescence; normalized: DMSO 0%, oxytocin 100% | 0.32% of 320,000 active | activation, % at 3 µM | P30559;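 active = activation above the mean of all tested compounds plus 3 SD, cutoff set per screening run, cut at about 20% in these data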;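 also: peak over basal fluorescence ratio from a 100 s FLIPR kinetic read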
Starred values were filed as active, the others as inactive. An excerpt weighted towards active compounds, which were near 2.7% of everything screened.

SMILES	OX1R antag-1	CHO parental Ca	OX1R antag-2	OXTR potentiate	V1R ag counter	OXTR ag
CCCN1CCN(c2nc(-c3cccs3)nc3ccccc23)CC1	-11	-15	10	-4	-1	-2
O=C(O)CNC(=O)c1ccc(Sc2ccccc2)c([N+](=O)[O-])c1	-5	0	64*	-6	0	1
Oc1ccccc1-c1cc(C(F)(F)C(F)F)[nH]n1	13	-10	14	-12	5	14
CCCCCCSc1ccc([C@H]2N[C@@](C)(C(=O)OC)[C@H]3C(=O)N(CC)C(=O)[C@@H]23)cc1	-16	-25	24	0	1	1
CC(=O)c1cccc(S(=O)(=O)N2CCN(CCOc3ccccc3)CC2)c1	-25	-23	5	-2	3	3
Nc1nc(Nc2cccc(F)c2)nc(NCCO)c1[N+](=O)[O-]	-21	-16	14	12*	-1	-2
CCn1c2ccccc2c2cc(/C=N/NC(=O)c3ccccc3)ccc21	67*	-22	92*	-8	0	-2
CCOC(=O)C1CCCN(C(=O)c2[nH]c3ccc(OC)cc3c2C)C1 (stereo unspecified)	-16	-2	7	2	0	2
O=C(NCC1CCCN1S(=O)(=O)c1ccccc1)c1cccc(Cl)c1 (stereo unspecified)	-7	-4	60*	-6	-1	-1
CC(=O)NC(CC(=O)c1ccc([N+](=O)[O-])cc1)C(Cl)(Cl)Cl (stereo unspecified)	3	-7	76*	-3	2	1
O=c1cc(-c2cccnc2)oc2c1ccc1ccccc12	-12	-3	36*	-1	0	-2
O=C1OC[C@H]2CCCN2C(=O)[C@@H](CC(=O)N(CCO)Cc2ccccc2)C/C=C\CC[C@H]1Cc1ccc(F)cc1	-19	-15	6	-8	0	-2
NC1=Nc2cccc3cccc1c23	-4	11	71*	-7	0	0
Cc1ccc(Nc2ncnc3c2oc2ccccc23)cc1	-15	-6	54	-3	-1	-3
CCC1Sc2ccc(S(=O)(=O)CCC(=O)Nc3ccc(NC(C)=O)cc3)cc2NC1=O (stereo unspecified)	-17	-9	-4	-2	0	1
COc1ccc(C(=O)/C=C/c2cn(CC(O)CN3CCOCC3)c3ccccc23)cc1 (stereo unspecified)	-12	2	16	-8	4	9
CCOc1ccc(-n2c(=S)sc3c(=O)[nH]c(SCC(=O)C(C)(C)C)nc32)cc1	1	-8	48*	-15	3	-2
O=C(NCCn1cc(SCc2ccccc2)c2ccccc21)c1ccccc1F	-3	66*	17	-10	1	-1
COc1cc(/C=C2/SC(=S)NC2=O)ccc1OS(=O)(=O)c1ccc(C)cc1	10	6	64*	-18	12	4
O=[N+]([O-])c1ccc(O)c(/C=N/n2cnc3ccccc32)c1	19	-8	48*	-14	14	21*
CC(=O)OCC1O[C@@H](O[C@@H]2C[C@H]3C(C)(C)[C@H](OC(C)=O)CC[C@]3(C)[C@H]3CC[C@]45C[C@]4(CC[C@H]5[C@@H](C)C[C@@H](O)[C@H](O)C(C)(C)O)[C@@]32C)[C@H](O)[C@@H](O)[C@@H]1O (stereo partly specified)	67*	100*	23	-18	87*	69*
Oc1ccccc1-c1nc2c3ccccc3c3ccccc3c2[nH]1	-14	0	21	-4	0	0
CC(C)C1CCC(C(=O)N[C@H](Cc2ccccc2)C(=O)O)CC1 (stereo partly specified)	-1	0	14	-4	0	0
c1coc(CN(Cc2ccco2)c2ncnc3c2oc2ccccc23)c1	31	36*	37	-8	2	2
CN(C)/C=N/c1ncc(C(=O)c2ccc3ccccc3c2)s1	-23	-16	42*	-5	2	3
SMILES	OX1R antag-1	CHO parental Ca	OX1R antag-2	OXTR potentiate	V1R ag counter	OXTR ag
Cc1ccccc1-n1nc2c(c1NC(=O)c1ccc3c(c1)OCO3)CS(=O)(=O)C2	-19	-6	21	-7	0	0
O=C(CSc1ccccc1)Nc1nnc(C2CC2)s1	-4	30*	21	-12	1	-1
CC1CC(=O)NN=C1c1ccc(NCCO)c([N+](=O)[O-])c1 (stereo unspecified)	4	-11	59*	-3	1	0
O=S(=O)(c1cccc(F)c1)N1CCN(Cc2cc3c(cc2Br)OCCO3)CC1	-28	-23	10	-6	1	-1
COc1cccc(CNC(=O)c2ccc(C3SCCS3)cc2)c1	-18	3	18	-5	1	0
O=C(NCC(=O)N1CCN(Cc2ccccc2)CC1)c1cc(Cl)cc([N+](=O)[O-])c1	-11	-2	34*	-2	1	2
O=C(NC(=S)NCc1cccnc1)c1ccc([N+](=O)[O-])cc1	-17	-11	75*	-3	1	-1
CCC1Oc2ccc(C)cc2N(CC(=O)NCCc2ccc(OC)c(OC)c2)C1=O (stereo unspecified)	-33	-12	62*	-2	2	1
CC(C)C(=O)Nc1cccc(C(=O)Nc2ccc(S(=O)(=O)Nc3nccs3)cc2)c1	-20	-14	6	-4	0	0
CC[C@@H](C(=O)[C@@H](C)[C@@H](O)[C@H](C)CCc1ccc(C)c(O)c1C(=O)O)[C@H]1O[C@](CC)([C@H]2CC[C@](O)(CC)[C@H](C)O2)C[C@@H]1C	40*	39*	25	-9	42*	32*
Cc1cccc(NS(=O)(=O)c2nnc(NC(=O)c3ccc(C)c(C)c3)s2)c1	23	2	52*	-4	0	1
Cc1ccc(S(=O)(=O)CCC(=O)Oc2ccc(-c3nnco3)cc2)cc1	-4	-3	11	-6	0	1
O=C1CN(C(=S)NC(=O)c2ccccc2[N+](=O)[O-])CCN1	0	-8	23	3	2	0
N#Cc1ccc(NC(=O)Nc2ccc(Oc3ccc(NC(=O)Nc4ccc(C#N)cc4)cc3)cc2)cc1	2	38*	17	-12	10	3
CCCCCCn1c(=O)[nH]c2c(c1=O)CCC2	-21	4	0	-13	0	-1
Cc1cccc(C(=O)NNC(=S)NC(=O)c2cccs2)c1	32	33*	12	-19	63*	65*
CCC[C@@H](O)c1cc2cc(OC)c(OC)cc2c(=O)o1	-25	-12	-1	5	1	1

Source: PubChem BioAssay (The Scripps Research Institute Molecular Screening Center)
